# Assay results taken from ChEMBL document CHEMBL4393735, “Molecular modelling, synthesis, and biological evaluations of a 3,5-disubstituted isoxazole fatty acid analogue as a PPARα-selective agonist” (Bioorg Med Chem, 2019).
# Activity calls are given as the source filed them.
# How the values were obtained:
# [1] = target: T1, Peroxisome proliferator-activated receptor gamma (Homo sapiens) (UniProt P37231); test: Agonist activity at full length human FLAG-tagged GAL4-DBD fused PPARgamma LBD (205 to 505 residues) expressed in COS1 cells transfected with hRXRalpha and hPLIN1-driven reporter assessed as PLIN1 mRNA level at 50 uM measured after 18 hrs by dual luciferase reporter gene assay; assay type: cell-based
# T1 sequence (whole entry): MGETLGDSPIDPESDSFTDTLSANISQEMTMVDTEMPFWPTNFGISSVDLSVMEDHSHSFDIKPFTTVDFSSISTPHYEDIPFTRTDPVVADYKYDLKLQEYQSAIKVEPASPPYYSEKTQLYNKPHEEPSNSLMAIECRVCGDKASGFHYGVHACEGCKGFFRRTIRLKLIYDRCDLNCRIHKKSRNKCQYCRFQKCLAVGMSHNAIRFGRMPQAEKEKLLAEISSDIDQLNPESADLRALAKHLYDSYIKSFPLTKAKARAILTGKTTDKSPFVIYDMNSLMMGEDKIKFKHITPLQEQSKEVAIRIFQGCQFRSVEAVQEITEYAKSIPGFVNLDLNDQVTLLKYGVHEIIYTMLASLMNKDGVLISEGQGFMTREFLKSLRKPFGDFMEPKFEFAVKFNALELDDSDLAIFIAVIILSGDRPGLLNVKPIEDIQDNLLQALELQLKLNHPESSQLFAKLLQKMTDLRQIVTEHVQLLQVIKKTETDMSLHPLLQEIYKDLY
# In short: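 COS-1 cells were transfected with full-length human PPARα (or PPARγ) plus RXRα expression plasmids, with a wild-type or PPRE-mutated CPT1A-intronic (or PLIN1) luciferase reporter and pRL-CMV. Cells were treated with 50 μM in 0.1% DMSO (final) for 18 h. Dual-luciferase read-out normalized to DMSO control. Three biological replicates in quadruplicate, mean ± SEM.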
# [2] = target: T2, Peroxisome proliferator-activated receptor delta (Homo sapiens) (UniProt Q03181); test: Agonist activity at full length human GAL4-DBD fused PPARdelta LBD expressed in COS1 cells at 25 to 50 uM measured after 18 hrs by dual luciferase reporter gene assay; assay type: cell-based
# T2 sequence (whole entry): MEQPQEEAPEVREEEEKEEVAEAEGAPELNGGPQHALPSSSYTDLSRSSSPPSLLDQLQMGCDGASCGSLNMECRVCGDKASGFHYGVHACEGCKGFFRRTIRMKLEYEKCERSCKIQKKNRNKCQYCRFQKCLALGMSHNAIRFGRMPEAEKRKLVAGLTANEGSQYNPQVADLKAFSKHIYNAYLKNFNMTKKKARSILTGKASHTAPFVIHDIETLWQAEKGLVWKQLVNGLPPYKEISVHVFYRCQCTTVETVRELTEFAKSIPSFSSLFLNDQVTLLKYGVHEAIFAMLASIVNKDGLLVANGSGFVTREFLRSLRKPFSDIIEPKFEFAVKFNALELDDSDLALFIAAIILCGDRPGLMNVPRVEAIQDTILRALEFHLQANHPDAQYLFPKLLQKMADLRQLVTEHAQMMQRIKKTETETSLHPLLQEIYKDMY
# In short: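 COS-1 cells were transfected using Lipofectamine 2000 with GAL4-DBD–human NR-LBD plasmid, a 5×UAS-SV40 firefly luciferase reporter and pRL-CMV. After 6 h, cells were treated with 0, 25 or 50 μM in 0.1% DMSO (final) for 18 h. Firefly signal was normalized to Renilla, then to DMSO control and GAL4-only. Three biological replicates in quadruplicate, mean ± SEM, two-way ANOVA with Bonferroni.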
# COS-1 [3] = test: Cytotoxicity against African green monkey COS1 cells assessed as reduction in cell viability at 10^-4 M by LDH release assay; assay type: cell-based; conditions: chlorocebus aethiops, cos-1, 100 µM
# In short: (§1)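 COS-1 cells were treated across the same concentration series as the GAL4 dose-response runs. Cytotoxicity was measured as LDH released into medium (absorbance 492/750 nm) and by XTT viability assay (absorbance 450/690 nm). Results expressed relative to control.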
# [4] = target: T3, Peroxisome proliferator-activated receptor alpha (Homo sapiens) (UniProt Q07869); test: Agonist activity at PPARalpha in human Huh7 cells assessed as SREBF1 mRNA expression at 50 uM measured after 18 hrs by qRT-PCR analysis; assay type: cell-based
# T3 sequence (whole entry): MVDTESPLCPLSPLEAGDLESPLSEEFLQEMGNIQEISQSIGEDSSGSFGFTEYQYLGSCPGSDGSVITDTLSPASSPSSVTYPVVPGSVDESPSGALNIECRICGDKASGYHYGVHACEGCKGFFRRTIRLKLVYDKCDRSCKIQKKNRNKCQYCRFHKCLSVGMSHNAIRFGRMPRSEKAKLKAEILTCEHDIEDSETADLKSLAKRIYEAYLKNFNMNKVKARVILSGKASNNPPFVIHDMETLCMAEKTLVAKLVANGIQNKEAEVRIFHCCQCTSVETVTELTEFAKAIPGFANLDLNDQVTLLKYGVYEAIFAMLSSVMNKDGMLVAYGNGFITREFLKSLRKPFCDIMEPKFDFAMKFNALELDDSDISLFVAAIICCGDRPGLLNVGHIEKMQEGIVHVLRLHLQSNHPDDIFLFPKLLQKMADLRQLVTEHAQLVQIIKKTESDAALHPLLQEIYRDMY
# In short: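 Treatment for 18 h at 50 μM (or 1 μM for the 1 μM agents), DMSO vehicle. Harvested for qPCR. mRNA normalized to TBP by the comparative threshold method, expressed relative to DMSO control. Two biological replicates run in duplicate, mean ± SEM. Primary hepatocytes came from male C57BL/6N mice aged 7–8 weeks, isolated by portal-vein perfusion and digestion, seeded on collagen I and used on day 2. HuH-7 cells were kept in DMEM with 10% FBS and ITS.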
# [5] = target: T1, Peroxisome proliferator-activated receptor gamma (Homo sapiens); test: Inverse agonist activity at full length human FLAG-tagged GAL4-DBD fused PPARgamma LBD (205 to 505 residues) expressed in COS1 cells assessed as inhibition of rosiglitazone binding measured after 18 hrs by dual luciferase reporter gene assay; assay type: cell-based
# In short: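 COS-1 cells carried GAL4-DBD–PPARγ-LBD with a UAS-luciferase reporter and Renilla control. Cells were titrated with increasing test compound in the presence of 1.0 μM rosiglitazone for 18 h in 0.1% DMSO. Firefly/Renilla ratio, normalized to GAL4-only activity.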
# COS-1 [6] = test: Cytotoxicity against African green monkey COS1 cells assessed as reduction in cell viability at 10^-4 M by XTT based assay; conditions: chlorocebus aethiops, cos-1, 100 µM; in short: as §1
# SGBS [7] = test: Upregulation of ANGPTL4 gene expression in human preadipocyte derived from Simpson-Golabi-Behmel syndrome (SGBS) patient at 25 uM measured for 12 days by qRT-PCR analysis; assay type: functional, cell-based
# In short: (§2)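 SGBS cells were differentiated with serum-free induction medium containing 25 μM test agent, 2 μM rosiglitazone or 0.1% DMSO from day 0. IBMX and dexamethasone were removed on day 4 and medium was renewed on day 8. RNA was taken on days 0, 4, 8 and 12 for qPCR, normalized to TBP and to day 0. At least three biological replicates in duplicate, two-way ANOVA with Bonferroni.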
# SGBS [8] = test: Upregulation of PLIN1 gene expression in human preadipocyte derived from Simpson-Golabi-Behmel syndrome (SGBS) patient at 25 uM measured for 12 days by qRT-PCR analysis; assay type: functional, cell-based; in short: as §2
smiles,measurement,setting,value
CCCCCCCc1cc(CCCCCC(=O)O)no1,Activity,[1],inactive
same,Activity,[2],inactive
same,Activity,COS-1 [3],Toxic
same,Activity,[4],inactive
same,Activity,[5],inactive
same,Activity,COS-1 [6],Toxic
same,Activity,SGBS [7],Active
same,Activity,SGBS [8],Active
